Reference: ChEMBL document CHEMBL1255303, “In vitro and in vivo antifungal activities of T-2307, a novel arylamidine” (2008)
Converted amounts (≈) assume the structure as drawn.

Assays:
Type in all cases: functional
Candida albicans [1] = assay: Antifungal activity against Candida albicans ATCC 24433 after 48 hrs by broth microdilution method; conditions: ATCC 24433, 48 h
Procedure, shortened: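 CLSI M27-A2 (yeasts) or M38-A (A. fumigatus) broth microdilution in RPMI 1640 buffered to pH 7.0 with 0.165 M MOPS. Final inocula were 0.65–2.5 × 10^3 CFU/ml for yeasts and 0.87–3.8 × 10^4 CFU/ml for filamentous fungi. Incubation was at 35°C for about 48 h (72 h for C. neoformans). MIC was the lowest concentration giving a prominent (~50%) turbidity drop versus growth control; amphotericin B required complete inhibition.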

Candida albicans [2] = assay: Antifungal activity against Candida albicans ATCC 90028 after 48 hrs by broth microdilution method; conditions: ATCC 90028, 48 h
Procedure, shortened: (§1)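 CLSI M27-A2 (yeasts) / M38-A (moulds) broth microdilution in RPMI 1640 buffered to pH 7.0 with 0.165 M MOPS. Malassezia furfur got the same medium supplemented with glucose, bile salts, glycerol, glycerol monostearate and Tween 20. Final inoculum 0.65 × 10^3–2.5 × 10^3 CFU/ml for yeasts and 0.87 × 10^4–3.8 × 10^4 CFU/ml for filamentous fungi. Incubation at 35°C except M. racemosus and F. solani, which were held at 30°C.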

Candida dubliniensis = assay: Antifungal activity against Candida dubliniensis ATCC MYA-577 after 48 hrs by broth microdilution method; conditions: ATCC MYA-577, 48 h; procedure, shortened: as §1
Pichia kudriavzevii [3] = assay: Antifungal activity against Candida krusei IFO 0584 after 48 hrs by broth microdilution method; conditions: IFO 0584, 48 h; procedure, shortened: as §1
Cryptococcus neoformans = assay: Antifungal activity against Cryptococcus neoformans ATCC 90113 after 72 hrs by broth microdilution method; conditions: ATCC 90113, 72 h; procedure, shortened: as §1
Malassezia furfur = assay: Antifungal activity against Malassezia furfur NBRC 0656 after 48 hrs by broth microdilution method; conditions: NBRC 0656, 48 h; procedure, shortened: as §1
Saccharomyces cerevisiae = assay: Antifungal activity against Saccharomyces cerevisiae ATCC 24657 after 48 hrs by broth microdilution method; conditions: ATCC 24657, 48 h; procedure, shortened: as §1
Trichosporon asahii = assay: Antifungal activity against Trichosporon asahii JCM 2466 after 48 hrs by broth microdilution method; conditions: JCM 2466, 48 h; procedure, shortened: as §1
Aspergillus flavus = assay: Antifungal activity against Aspergillus flavus NBRC 6343 after 48 hrs by broth microdilution method; conditions: NBRC 6343, 48 h; procedure, shortened: as §1
Aspergillus fumigatus [4] = assay: Antifungal activity against Aspergillus fumigatus IFM 46895 after 48 hrs by broth microdilution method; conditions: IFM 46895, 48 h; procedure, shortened: as §1
Aspergillus fumigatus [5] = assay: Antifungal activity against Aspergillus fumigatus IFM 49895 after 48 hrs by broth microdilution method; conditions: IFM 49895, 48 h; procedure, shortened: as §1
Aspergillus fumigatus [6] = assay: Antifungal activity against Aspergillus fumigatus TIMM 0063 after 48 hrs by broth microdilution method; conditions: TIMM 0063, 48 h; procedure, shortened: as §1
Aspergillus nidulans = assay: Antifungal activity against Aspergillus nidulans NBRC 33017 after 48 hrs by broth microdilution method; conditions: NBRC 33017, 48 h; procedure, shortened: as §1
Fusarium solani = assay: Antifungal activity against Fusarium solani IFO 31093 after 48 hrs by broth microdilution method; conditions: IFO 31093, 48 h; procedure, shortened: as §1
Mucor racemosus = assay: Antifungal activity against Mucor racemosus NBRC5403 after 24 hrs by broth microdilution method; conditions: NBRC5403, 24 h
Candida albicans [7] = assay: Antifungal activity against Candida albicans ATCC 64124 after 47 hrs by broth microdilution method; conditions: ATCC 64124, 47 h
Procedure, shortened: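 Fluconazole-resistant or susceptible-dose-dependent ATCC C. albicans strains were tested by CLSI M27-A2 broth microdilution in RPMI 1640–0.165 M MOPS, pH 7.0, with a final inoculum of 1.1–1.5 × 10^3 CFU/ml at 35°C for about 47 h. MIC was the lowest concentration with a prominent (~50%) turbidity decrease relative to growth control; amphotericin B was read at complete inhibition.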

Candida albicans [8] = assay: Antifungal activity against Candida albicans ATCC 64550 after 47 hrs by broth microdilution method; conditions: ATCC 64550, 47 h
Procedure, shortened: (§2)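 Fluconazole-resistant or susceptible-dose-dependent C. albicans ATCC strains were tested by broth microdilution in RPMI 1640-MOPS. Inoculum was 1.1 × 10^3–1.5 × 10^3 CFU/ml, with incubation at 35°C for about 47 h. Yeast MIC was read as about 50% turbidity decrease relative to growth control, except amphotericin B, read at complete inhibition.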

Candida albicans [9] = assay: Antifungal activity against Candida albicans ATCC MYA-2732 after 47 hrs by broth microdilution method; conditions: ATCC MYA-2732, 47 h; procedure, shortened: as §2
[10] = tested on: Meyerozyma guilliermondii; assay: Antifungal activity against Candida guilliermondii clinical isolates after 48 hrs by broth microdilution method
Procedure, shortened: (§3)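 Clinical isolates from Japanese hospitals or culture collections were tested by broth microdilution in RPMI 1640-MOPS. Inoculum was 0.57 × 10^3–2.5 × 10^3 CFU/ml for yeasts and 0.4 × 10^4–3.3 × 10^4 CFU/ml for filamentous fungi. Incubation was at 35°C for about 48 h, or 72 h where footnoted. Results were summarised as MIC range, MIC50 and MIC90.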

Pichia kudriavzevii [11] = assay: Antifungal activity against Candida krusei clinical isolates after 48 hrs by broth microdilution method
Procedure, shortened: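 Japanese hospital Candida isolates were tested by CLSI M27-A2 broth microdilution in RPMI 1640–MOPS, pH 7.0, with inocula of 0.57–2.5 × 10^3 CFU/ml at 35°C for about 48 h. Inocula came from 24-h potato dextrose agar cultures. MIC was the lowest concentration with about 50% turbidity reduction versus growth control (complete inhibition for amphotericin B). Range, MIC50 and MIC90 were reported.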

Candida tropicalis = assay: Antifungal activity against Candida tropicalis clinical isolates after 48 hrs by broth microdilution method; procedure, shortened: as §3
Aspergillus fumigatus [12] = assay: Antifungal activity against Aspergillus fumigatus clinical isolates after 48 hrs by broth microdilution method; procedure, shortened: as §3

SMILES: C[C@@H](c1ncncc1F)[C@](O)(Cn1cncn1)c1ccc(F)cc1F [VORICONAZOLE]
- MFC (Candida albicans [1]): > 64 µg/mL
- MIC (Candida albicans [1]): 0.0078 µg/mL (≈ 0.0223 µM)
- MFC (Candida albicans [2]): > 64 µg/mL
- MIC (Candida albicans [2]): 0.0039 µg/mL (≈ 0.0112 µM)
- MFC (Candida dubliniensis): > 64 µg/mL
- MIC (Candida dubliniensis): 0.0078 µg/mL (≈ 0.0223 µM)
- MFC (Pichia kudriavzevii [3]): 2 µg/mL (≈ 5.73 µM)
- MIC (Pichia kudriavzevii [3]): 0.125 µg/mL (≈ 0.358 µM)
- MFC (Cryptococcus neoformans): > 64 µg/mL
- MIC (Cryptococcus neoformans): 0.0625 µg/mL (≈ 0.179 µM)
- MFC (Malassezia furfur): > 64 µg/mL
- MIC (Malassezia furfur): 0.0625 µg/mL (≈ 0.179 µM)
- MFC (Saccharomyces cerevisiae): > 64 µg/mL
- MIC (Saccharomyces cerevisiae): 0.125 µg/mL (≈ 0.358 µM)
- MFC (Trichosporon asahii): > 64 µg/mL
- MIC (Trichosporon asahii): 0.0625 µg/mL (≈ 0.179 µM)
- MFC (Aspergillus flavus): 1 µg/mL (≈ 2.86 µM)
- MIC (Aspergillus flavus): 0.5 µg/mL (≈ 1.43 µM)
- MFC (Aspergillus fumigatus [4]): 4 µg/mL (≈ 11.5 µM)
- MIC (Aspergillus fumigatus [4]): 0.5 µg/mL (≈ 1.43 µM)
- MFC (Aspergillus fumigatus [5]): 8 µg/mL (≈ 22.9 µM)
- MIC (Aspergillus fumigatus [5]): 2 µg/mL (≈ 5.73 µM)
- MFC (Aspergillus fumigatus [6]): 1 µg/mL (≈ 2.86 µM)
- MIC (Aspergillus fumigatus [6]): 1 µg/mL (≈ 2.86 µM)
- MFC (Aspergillus nidulans): 0.25 µg/mL (≈ 0.716 µM)
- MIC (Aspergillus nidulans): 0.125 µg/mL (≈ 0.358 µM)
- MFC (Fusarium solani): 8 µg/mL (≈ 22.9 µM)
- MIC (Fusarium solani): 8 µg/mL (≈ 22.9 µM)
- MFC (Mucor racemosus): > 64 µg/mL
- MIC (Mucor racemosus): > 64 µg/mL
- MIC (Candida albicans [7]): 16 µg/mL (≈ 45.8 µM)
- MIC (Candida albicans [8]): 0.25 µg/mL (≈ 0.716 µM)
- MIC (Candida albicans [9]): 0.25 µg/mL (≈ 0.716 µM)
- MIC50 [10]: 0.0625 µg/mL (≈ 0.179 µM)
- MIC90 [10]: 0.125 µg/mL (≈ 0.358 µM)
- MIC50 (Pichia kudriavzevii [11]): 0.5 µg/mL (≈ 1.43 µM)
- MIC90 (Pichia kudriavzevii [11]): 0.5 µg/mL (≈ 1.43 µM)
- MIC50 (Candida tropicalis): 0.0625 µg/mL (≈ 0.179 µM)
- MIC90 (Candida tropicalis): 0.0625 µg/mL (≈ 0.179 µM)
- MIC50 (Aspergillus fumigatus [12]): 1 µg/mL (≈ 2.86 µM)
- MIC90 (Aspergillus fumigatus [12]): 1 µg/mL (≈ 2.86 µM)

SMILES: OC(Cn1cncn1)(Cn1cncn1)c1ccc(F)cc1F [FLUCONAZOLE]
- MFC (Candida albicans [1]): > 64 µg/mL
- MIC (Candida albicans [1]): 0.125 µg/mL (≈ 0.408 µM)
- MFC (Candida albicans [2]): > 64 µg/mL
- MIC (Candida albicans [2]): 0.125 µg/mL (≈ 0.408 µM)
- MFC (Candida dubliniensis): > 64 µg/mL
- MIC (Candida dubliniensis): 0.125 µg/mL (≈ 0.408 µM)
- MFC (Pichia kudriavzevii [3]): 64 µg/mL (≈ 209 µM)
- MIC (Pichia kudriavzevii [3]): 32 µg/mL (≈ 104 µM)
- MFC (Cryptococcus neoformans): > 64 µg/mL
- MIC (Cryptococcus neoformans): 4 µg/mL (≈ 13.1 µM)
- MFC (Malassezia furfur): > 64 µg/mL
- MIC (Malassezia furfur): 4 µg/mL (≈ 13.1 µM)
- MFC (Saccharomyces cerevisiae): > 64 µg/mL
- MIC (Saccharomyces cerevisiae): 8 µg/mL (≈ 26.1 µM)
- MFC (Trichosporon asahii): > 64 µg/mL
- MIC (Trichosporon asahii): 1 µg/mL (≈ 3.27 µM)
- MFC (Aspergillus flavus): > 64 µg/mL
- MIC (Aspergillus flavus): > 64 µg/mL
- MFC (Aspergillus fumigatus [4]): > 64 µg/mL
- MIC (Aspergillus fumigatus [4]): > 64 µg/mL
- MFC (Aspergillus fumigatus [5]): > 64 µg/mL
- MIC (Aspergillus fumigatus [5]): > 64 µg/mL
- MFC (Aspergillus fumigatus [6]): > 64 µg/mL
- MIC (Aspergillus fumigatus [6]): > 64 µg/mL
- MFC (Aspergillus nidulans): > 64 µg/mL
- MIC (Aspergillus nidulans): 64 µg/mL (≈ 209 µM)
- MFC (Fusarium solani): > 64 µg/mL
- MIC (Fusarium solani): > 64 µg/mL
- MFC (Mucor racemosus): > 64 µg/mL
- MIC (Mucor racemosus): > 64 µg/mL
- MIC (Candida albicans [7]): > 64 µg/mL
- MIC (Candida albicans [8]): 16 µg/mL (≈ 52.2 µM)
- MIC (Candida albicans [9]): 16 µg/mL (≈ 52.2 µM)
- MIC50 [10]: 4 µg/mL (≈ 13.1 µM)
- MIC90 [10]: 8 µg/mL (≈ 26.1 µM)
- MIC50 (Pichia kudriavzevii [11]): 64 µg/mL (≈ 209 µM)
- MIC90 (Pichia kudriavzevii [11]): 64 µg/mL (≈ 209 µM)
- MIC50 (Candida tropicalis): 0.5 µg/mL (≈ 1.63 µM)
- MIC90 (Candida tropicalis): 1 µg/mL (≈ 3.27 µM)
- MIC (Aspergillus fumigatus [12]): > 64 µg/mL
- MIC50 (Aspergillus fumigatus [12]): > 64 µg/mL
- MIC90 (Aspergillus fumigatus [12]): > 64 µg/mL
